Laboratory results taken from ChEMBL document CHEMBL2417369, “Synthesis and evaluation of heteroaryl substituted diazaspirocycles as scaffolds to probe the ATP-binding site of protein kinases” (Bioorg Med Chem, 2013).

Legend:
[1] = biological target: Tyrosine-protein kinase Lck (Homo sapiens, UniProt P06239); test: Inhibition of LCK (unknown origin) at 30 uM by microfluidic mobility shift assay relative to control
Summary of the method: (§1)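 Single-point screen in a 24-enzyme kinase panel using a microfluidic assay. Each compound was tested at […] with ATP at roughly the Km for each enzyme. The pan-AGC inhibitor H-89 served as an internal control on every plate.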

[2] = biological target: Tyrosine-protein kinase Lyn (Homo sapiens, UniProt P07948); test: Inhibition of LYN (unknown origin) at 30 uM by microfluidic mobility shift assay relative to control; summary of the method: as §1
Tyrosine-protein kinase Lyn, sequence (P07948 2-512 limits assumed): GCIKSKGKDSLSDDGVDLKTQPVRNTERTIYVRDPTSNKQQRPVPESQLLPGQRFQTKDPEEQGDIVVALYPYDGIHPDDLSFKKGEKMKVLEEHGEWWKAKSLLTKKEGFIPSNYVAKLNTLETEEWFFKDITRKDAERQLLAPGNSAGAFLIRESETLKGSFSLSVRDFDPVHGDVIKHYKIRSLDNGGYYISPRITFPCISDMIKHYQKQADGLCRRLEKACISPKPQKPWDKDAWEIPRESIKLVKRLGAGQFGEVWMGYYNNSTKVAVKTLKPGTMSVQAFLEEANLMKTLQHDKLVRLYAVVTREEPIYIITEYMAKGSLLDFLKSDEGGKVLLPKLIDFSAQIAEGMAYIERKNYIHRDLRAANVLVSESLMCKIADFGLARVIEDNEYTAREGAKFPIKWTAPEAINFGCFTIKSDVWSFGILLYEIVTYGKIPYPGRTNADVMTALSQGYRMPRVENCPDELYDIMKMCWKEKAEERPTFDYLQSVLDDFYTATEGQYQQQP

[3] = biological target: Proto-oncogene tyrosine-protein kinase Src (Homo sapiens, UniProt P12931); test: Inhibition of SRC (unknown origin) at 30 uM by microfluidic mobility shift assay relative to control; summary of the method: as §1
Proto-oncogene tyrosine-protein kinase Src, sequence (P12931 2-536 limits assumed): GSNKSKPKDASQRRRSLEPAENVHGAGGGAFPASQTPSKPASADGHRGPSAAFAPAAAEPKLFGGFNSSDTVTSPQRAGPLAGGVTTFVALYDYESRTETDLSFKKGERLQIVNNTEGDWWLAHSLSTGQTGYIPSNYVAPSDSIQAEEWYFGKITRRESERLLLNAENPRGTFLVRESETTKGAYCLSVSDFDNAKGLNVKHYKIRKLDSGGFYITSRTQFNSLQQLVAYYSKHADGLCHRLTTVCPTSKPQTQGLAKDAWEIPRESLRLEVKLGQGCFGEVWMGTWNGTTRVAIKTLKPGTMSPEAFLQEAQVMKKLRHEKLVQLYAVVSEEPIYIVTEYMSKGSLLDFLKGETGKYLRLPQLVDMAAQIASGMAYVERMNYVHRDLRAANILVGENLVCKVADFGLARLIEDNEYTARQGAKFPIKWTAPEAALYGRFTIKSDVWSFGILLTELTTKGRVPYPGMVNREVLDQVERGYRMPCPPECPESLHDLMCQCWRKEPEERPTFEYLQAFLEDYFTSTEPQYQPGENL

[4] = biological target: Protein kinase C (PKC) (Homo sapiens) (UniProt O94806+P41743+P17252+P05129+Q05655+P05771+Q05513+Q02156+P24723+Q15139+Q04759); test: Inhibition of PKC (unknown origin) at 30 uM by microfluidic mobility shift assay relative to control; summary of the method: as §1
[5] = biological target: Tyrosine-protein kinase Fyn (Homo sapiens, UniProt P06241); test: Inhibition of FYN (unknown origin) at 30 uM by microfluidic mobility shift assay relative to control; summary of the method: as §1
Tyrosine-protein kinase Fyn, sequence (P06241 2-537 limits assumed): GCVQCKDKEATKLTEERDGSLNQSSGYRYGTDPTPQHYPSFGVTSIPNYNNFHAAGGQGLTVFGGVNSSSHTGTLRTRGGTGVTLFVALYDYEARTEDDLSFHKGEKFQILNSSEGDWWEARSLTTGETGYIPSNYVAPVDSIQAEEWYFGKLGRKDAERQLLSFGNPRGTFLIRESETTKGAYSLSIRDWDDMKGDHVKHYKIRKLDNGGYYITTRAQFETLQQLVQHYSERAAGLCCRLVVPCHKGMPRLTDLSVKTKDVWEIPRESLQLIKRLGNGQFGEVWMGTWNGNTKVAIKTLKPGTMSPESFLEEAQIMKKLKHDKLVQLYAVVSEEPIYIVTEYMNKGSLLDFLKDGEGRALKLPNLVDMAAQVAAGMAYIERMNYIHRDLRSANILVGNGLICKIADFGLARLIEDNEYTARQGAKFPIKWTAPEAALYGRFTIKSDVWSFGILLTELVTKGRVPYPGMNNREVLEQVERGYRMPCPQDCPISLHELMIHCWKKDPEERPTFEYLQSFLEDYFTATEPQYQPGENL

[6] = biological target: Insulin receptor (Homo sapiens) (UniProt P06213); test: Inhibition of INSR (unknown origin) at 30 uM by microfluidic mobility shift assay relative to control; summary of the method: as §1
Insulin receptor (Homo sapiens), sequence (P06213 28-758 limits assumed): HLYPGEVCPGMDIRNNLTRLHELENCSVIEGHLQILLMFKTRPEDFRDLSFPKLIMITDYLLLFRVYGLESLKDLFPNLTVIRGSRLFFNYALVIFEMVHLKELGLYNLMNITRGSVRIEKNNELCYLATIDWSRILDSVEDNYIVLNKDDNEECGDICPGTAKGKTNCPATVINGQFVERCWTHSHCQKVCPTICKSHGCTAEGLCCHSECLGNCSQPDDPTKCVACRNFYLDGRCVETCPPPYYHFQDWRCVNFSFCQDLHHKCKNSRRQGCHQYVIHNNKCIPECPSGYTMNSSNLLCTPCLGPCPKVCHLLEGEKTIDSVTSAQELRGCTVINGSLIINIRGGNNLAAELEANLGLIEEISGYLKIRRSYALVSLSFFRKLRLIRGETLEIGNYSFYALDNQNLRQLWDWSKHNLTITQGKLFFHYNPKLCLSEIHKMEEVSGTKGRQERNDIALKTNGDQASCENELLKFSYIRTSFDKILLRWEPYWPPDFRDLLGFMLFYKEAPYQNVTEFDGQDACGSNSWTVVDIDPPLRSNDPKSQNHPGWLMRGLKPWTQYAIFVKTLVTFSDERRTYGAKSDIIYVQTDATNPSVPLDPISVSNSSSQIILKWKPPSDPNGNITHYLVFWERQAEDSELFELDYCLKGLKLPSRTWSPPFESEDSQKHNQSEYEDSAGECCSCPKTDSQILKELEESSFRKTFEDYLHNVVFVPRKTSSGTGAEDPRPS
Insulin receptor (Homo sapiens), sequence (P06213 763-1382 limits assumed): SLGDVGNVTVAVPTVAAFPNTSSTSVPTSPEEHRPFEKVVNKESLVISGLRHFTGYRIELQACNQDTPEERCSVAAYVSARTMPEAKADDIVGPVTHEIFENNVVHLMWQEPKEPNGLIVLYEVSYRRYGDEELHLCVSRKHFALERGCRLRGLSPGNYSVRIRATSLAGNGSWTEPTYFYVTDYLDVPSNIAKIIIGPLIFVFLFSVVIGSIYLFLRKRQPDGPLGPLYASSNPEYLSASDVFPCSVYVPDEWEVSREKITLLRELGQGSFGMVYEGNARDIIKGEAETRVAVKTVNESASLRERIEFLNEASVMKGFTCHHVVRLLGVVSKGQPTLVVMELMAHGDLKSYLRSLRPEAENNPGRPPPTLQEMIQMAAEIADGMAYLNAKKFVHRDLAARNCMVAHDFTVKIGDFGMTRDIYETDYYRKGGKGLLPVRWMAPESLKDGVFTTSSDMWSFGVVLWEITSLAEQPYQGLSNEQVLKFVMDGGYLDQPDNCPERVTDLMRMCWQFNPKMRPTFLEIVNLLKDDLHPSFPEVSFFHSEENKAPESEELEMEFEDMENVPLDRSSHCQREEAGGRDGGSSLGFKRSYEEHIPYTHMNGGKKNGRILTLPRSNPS

Homo sapiens = species on record: Homo sapiens; test: Inhibition of PKA (unknown origin) at 30 uM by microfluidic mobility shift assay relative to control; summary of the method: as §1

Tyrosine-protein kinase Lck, sequence (P06239 2-509 limits assumed): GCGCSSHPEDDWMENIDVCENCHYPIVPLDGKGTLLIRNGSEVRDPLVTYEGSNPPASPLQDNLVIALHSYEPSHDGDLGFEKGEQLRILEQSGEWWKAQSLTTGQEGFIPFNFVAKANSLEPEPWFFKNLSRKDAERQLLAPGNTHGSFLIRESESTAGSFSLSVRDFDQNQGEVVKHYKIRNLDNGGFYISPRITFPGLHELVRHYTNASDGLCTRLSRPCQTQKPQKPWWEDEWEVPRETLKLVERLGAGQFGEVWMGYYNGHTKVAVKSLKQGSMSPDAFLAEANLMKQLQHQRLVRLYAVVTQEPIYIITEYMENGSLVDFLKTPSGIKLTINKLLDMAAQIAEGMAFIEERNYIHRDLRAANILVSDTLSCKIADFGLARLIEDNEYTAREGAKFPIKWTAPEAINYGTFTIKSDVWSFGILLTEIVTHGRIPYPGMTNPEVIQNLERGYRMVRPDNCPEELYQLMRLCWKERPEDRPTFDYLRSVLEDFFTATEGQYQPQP

- inhibition [1]: 22%
- inhibition [2]: 50%
- inhibition [3]: 4%
- inhibition [4]: 64%
- inhibition [5]: 14%
- inhibition [6]: 29%
- inhibition (Homo sapiens): 100%
SMILES: O=S(=O)(NCCNC/C=C/c1ccc(Br)cc1)c1cccc2cnccc12
